Data set [1] has as its target Mast/stem cell growth factor receptor Kit (Homo sapiens, UniProt P10721). The data set is described as follows: Inhibition of CKIT.
In data set [2] the target is Vascular endothelial growth factor receptor 1 (Homo sapiens, UniProt P17948). The experiment in a line: Inhibition of FLT1.
Data set [3] concerns the target Vascular endothelial growth factor receptor 3 (Homo sapiens, UniProt P35916). The data set is described as follows: Inhibition of FLT4.
For a further data set, the target named is Angiopoietin-1 receptor (Homo sapiens, UniProt Q02763). The experiment in a line: Inhibition of TIE2. An outline of the steps:
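Kinase enzymatic assays run separately for each target. Each IC50 came from seven inhibitor concentrations, with every assay point determined in duplicate.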

Data set [4] in a line: Oral bioavailability in mouse at 10 mg/kg, po. The settings on record: in vivo.
Data set [5] in a line: Half life in mouse at 3 mg/kg, iv. Set-up: dose 3 mg/kg, route intravenous. The settings on record: in vivo. The format is ADME, organism-based. The gist of the method:
(§1)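 Mouse pharmacokinetics: single intravenous dose of 3 mg/kg and single oral dose of 10 mg/kg. Half-life, volume of distribution at steady state, clearance, oral bioavailability and oral AUC were determined.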

Data set [6] in a line: Volume of distribution in mouse at 3 mg/kg, iv. The format is ADME, organism-based. Set-up: dose 3 mg/kg, route intravenous. The following applies: in vivo, read-out: Vdss.
Data set [7] can be described thus: Clearance in mouse at 3 mg/kg, iv. The settings on record: in vivo. Set-up: dose 3 mg/kg, route intravenous. In kind it is ADME, organism-based.
A short description of data set [8]: AUC in mouse at 10 mg/kg, po. In kind it is ADME, organism-based. The settings on record: plasma. Set-up: dose 10 mg/kg, route oral. The gist of the method: as §1
In data set [9] the target is Vascular endothelial growth factor receptor 2 (Homo sapiens, UniProt P35968). The experiment in a line: Inhibition of KDR.

Molecules are shown by their SMILES. Some results are limits rather than exact numbers.

The results in this text go back to ChEMBL document CHEMBL1145310, “Isothiazolopyrimidines and isoxazolopyrimidines as novel multi-targeted inhibitors of receptor tyrosine kinases” (Bioorg Med Chem Lett, 2006).

Vascular endothelial growth factor receptor 1, sequence (P17948 whole entry): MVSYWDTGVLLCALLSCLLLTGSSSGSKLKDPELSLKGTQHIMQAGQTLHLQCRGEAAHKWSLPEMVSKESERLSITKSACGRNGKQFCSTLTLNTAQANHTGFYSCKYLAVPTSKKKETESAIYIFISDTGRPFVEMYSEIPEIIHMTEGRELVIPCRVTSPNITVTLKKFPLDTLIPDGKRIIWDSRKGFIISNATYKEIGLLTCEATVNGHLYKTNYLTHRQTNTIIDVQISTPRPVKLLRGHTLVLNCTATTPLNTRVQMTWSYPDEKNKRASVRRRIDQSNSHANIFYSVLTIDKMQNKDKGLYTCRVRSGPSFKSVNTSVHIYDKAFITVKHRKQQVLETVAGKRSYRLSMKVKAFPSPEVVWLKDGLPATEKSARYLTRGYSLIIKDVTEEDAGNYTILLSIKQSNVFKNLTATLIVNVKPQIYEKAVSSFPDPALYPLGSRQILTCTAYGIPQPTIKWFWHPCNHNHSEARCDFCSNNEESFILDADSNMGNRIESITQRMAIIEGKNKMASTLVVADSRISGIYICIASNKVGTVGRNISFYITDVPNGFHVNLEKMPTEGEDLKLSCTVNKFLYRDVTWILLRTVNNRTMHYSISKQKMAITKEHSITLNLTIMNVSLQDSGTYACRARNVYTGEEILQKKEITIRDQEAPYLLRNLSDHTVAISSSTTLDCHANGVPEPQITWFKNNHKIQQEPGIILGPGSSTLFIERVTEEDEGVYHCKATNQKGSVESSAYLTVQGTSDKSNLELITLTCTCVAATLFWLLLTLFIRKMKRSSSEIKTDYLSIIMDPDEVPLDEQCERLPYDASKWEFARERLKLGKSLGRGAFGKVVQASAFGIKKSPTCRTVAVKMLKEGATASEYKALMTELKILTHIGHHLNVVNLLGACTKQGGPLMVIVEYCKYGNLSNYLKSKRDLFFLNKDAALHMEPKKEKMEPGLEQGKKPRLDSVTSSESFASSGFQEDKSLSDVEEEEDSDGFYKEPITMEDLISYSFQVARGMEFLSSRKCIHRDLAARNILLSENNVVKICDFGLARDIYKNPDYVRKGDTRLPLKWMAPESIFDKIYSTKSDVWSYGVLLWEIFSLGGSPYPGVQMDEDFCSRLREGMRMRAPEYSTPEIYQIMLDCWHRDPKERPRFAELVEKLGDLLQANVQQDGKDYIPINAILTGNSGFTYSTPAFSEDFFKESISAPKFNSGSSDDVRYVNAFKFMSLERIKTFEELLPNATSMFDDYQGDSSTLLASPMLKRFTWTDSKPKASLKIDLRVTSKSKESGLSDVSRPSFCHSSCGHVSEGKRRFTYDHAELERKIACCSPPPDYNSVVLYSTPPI
Angiopoietin-1 receptor, sequence (Q02763 whole entry): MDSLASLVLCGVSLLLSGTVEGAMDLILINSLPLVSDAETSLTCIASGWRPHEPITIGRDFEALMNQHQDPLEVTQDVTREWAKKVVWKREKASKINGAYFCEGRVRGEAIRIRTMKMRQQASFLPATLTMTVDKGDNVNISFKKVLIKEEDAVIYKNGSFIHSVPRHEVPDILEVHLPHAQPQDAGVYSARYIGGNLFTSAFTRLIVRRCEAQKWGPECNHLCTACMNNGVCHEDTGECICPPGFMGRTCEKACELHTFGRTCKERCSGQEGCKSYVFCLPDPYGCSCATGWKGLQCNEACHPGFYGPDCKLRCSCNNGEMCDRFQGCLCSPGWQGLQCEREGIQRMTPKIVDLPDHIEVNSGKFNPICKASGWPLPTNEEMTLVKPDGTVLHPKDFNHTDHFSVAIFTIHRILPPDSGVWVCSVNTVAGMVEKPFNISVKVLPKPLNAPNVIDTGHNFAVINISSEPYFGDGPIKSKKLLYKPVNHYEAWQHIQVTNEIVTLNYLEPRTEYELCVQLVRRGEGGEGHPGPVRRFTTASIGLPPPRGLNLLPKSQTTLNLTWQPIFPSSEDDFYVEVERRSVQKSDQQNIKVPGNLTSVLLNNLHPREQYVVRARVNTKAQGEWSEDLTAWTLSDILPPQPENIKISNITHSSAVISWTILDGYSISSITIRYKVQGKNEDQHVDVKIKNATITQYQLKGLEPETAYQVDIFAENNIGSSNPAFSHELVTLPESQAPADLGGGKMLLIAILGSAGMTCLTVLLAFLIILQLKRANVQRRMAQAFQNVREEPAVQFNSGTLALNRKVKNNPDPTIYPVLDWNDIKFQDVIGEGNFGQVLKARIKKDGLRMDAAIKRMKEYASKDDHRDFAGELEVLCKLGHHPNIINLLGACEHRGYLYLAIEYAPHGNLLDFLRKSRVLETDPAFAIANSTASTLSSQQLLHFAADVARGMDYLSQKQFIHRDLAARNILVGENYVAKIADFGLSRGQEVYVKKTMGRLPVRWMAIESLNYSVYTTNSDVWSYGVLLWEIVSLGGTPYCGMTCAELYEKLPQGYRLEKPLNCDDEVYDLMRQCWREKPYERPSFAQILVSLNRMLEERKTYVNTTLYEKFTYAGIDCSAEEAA
Vascular endothelial growth factor receptor 3, sequence (P35916 whole entry): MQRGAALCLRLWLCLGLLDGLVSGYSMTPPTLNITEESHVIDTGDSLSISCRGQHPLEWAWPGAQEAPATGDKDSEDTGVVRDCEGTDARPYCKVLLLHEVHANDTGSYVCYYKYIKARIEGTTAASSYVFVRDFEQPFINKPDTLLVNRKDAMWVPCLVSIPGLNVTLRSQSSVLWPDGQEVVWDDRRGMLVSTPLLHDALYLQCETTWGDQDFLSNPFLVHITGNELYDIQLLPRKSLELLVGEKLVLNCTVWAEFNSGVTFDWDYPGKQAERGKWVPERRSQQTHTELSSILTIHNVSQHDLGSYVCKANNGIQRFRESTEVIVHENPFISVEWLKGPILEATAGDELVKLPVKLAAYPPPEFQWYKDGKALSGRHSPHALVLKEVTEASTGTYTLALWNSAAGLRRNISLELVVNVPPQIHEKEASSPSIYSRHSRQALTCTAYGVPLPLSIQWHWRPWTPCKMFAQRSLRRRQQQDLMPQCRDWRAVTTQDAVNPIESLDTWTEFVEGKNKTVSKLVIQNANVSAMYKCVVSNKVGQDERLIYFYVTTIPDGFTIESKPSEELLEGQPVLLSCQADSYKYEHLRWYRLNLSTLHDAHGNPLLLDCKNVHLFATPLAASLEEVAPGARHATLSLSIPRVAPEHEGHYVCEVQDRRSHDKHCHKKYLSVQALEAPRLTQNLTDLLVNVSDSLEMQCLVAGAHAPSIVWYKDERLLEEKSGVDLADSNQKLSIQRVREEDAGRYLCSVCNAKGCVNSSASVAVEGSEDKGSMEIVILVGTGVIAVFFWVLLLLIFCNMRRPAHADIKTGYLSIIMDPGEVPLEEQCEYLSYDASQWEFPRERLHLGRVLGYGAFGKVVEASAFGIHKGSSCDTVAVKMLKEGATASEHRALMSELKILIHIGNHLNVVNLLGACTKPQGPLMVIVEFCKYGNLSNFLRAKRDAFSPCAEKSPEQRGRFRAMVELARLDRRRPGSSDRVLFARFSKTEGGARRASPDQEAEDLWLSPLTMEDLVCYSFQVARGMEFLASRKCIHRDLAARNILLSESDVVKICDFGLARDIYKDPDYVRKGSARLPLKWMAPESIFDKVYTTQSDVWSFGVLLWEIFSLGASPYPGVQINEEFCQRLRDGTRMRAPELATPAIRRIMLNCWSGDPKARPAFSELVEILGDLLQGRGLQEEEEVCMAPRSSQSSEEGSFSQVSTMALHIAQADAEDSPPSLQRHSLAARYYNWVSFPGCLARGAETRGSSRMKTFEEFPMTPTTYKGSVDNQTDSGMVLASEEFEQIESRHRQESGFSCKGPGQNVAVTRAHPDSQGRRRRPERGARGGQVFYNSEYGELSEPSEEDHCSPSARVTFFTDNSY
Mast/stem cell growth factor receptor Kit, sequence (P10721 whole entry): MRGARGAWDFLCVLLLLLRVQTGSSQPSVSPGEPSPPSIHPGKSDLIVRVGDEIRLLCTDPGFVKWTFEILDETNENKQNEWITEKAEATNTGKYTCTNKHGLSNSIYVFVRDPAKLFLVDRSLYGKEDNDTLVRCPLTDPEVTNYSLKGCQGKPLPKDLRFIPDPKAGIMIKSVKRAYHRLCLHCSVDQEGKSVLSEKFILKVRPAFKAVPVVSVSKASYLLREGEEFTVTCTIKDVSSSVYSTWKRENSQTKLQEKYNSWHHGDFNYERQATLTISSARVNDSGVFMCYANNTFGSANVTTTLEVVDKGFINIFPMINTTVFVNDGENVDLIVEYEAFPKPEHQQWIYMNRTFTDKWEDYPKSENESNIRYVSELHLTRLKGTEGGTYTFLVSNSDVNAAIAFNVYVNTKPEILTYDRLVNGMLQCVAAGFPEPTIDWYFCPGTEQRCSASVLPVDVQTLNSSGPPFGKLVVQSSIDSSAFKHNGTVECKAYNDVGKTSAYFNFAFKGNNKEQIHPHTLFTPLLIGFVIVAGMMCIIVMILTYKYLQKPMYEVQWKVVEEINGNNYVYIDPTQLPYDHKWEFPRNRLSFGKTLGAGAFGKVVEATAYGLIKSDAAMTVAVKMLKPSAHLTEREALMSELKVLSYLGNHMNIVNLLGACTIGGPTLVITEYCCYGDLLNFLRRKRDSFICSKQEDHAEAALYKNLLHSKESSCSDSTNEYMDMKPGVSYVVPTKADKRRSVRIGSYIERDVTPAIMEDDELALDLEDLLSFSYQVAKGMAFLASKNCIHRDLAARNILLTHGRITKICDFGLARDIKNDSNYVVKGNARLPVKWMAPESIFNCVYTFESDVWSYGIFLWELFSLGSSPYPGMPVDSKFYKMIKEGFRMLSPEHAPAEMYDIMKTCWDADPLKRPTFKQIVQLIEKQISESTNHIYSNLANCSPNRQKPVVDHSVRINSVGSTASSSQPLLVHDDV

As for `Nc1ncnc2snc(-c3ccc(NC(=O)Nc4cc(C(F)(F)F)ccc4F)cc3)c12`, the IC50 in data set [1] came to 0.028 µM; in [2] it was 0.075 µM; in [3] it was 0.023 µM; on Angiopoietin-1 receptor, 0.022 µM.
`Cc1ccc(F)c(NC(=O)Nc2ccc(-c3nsc4ncnc(N)c34)cc2)c1` had a bioavailability in data set [4] of 48%. In addition, the half-life in data set [5] is 12 min. Also, in [6], the Vd was found to be 1.19 L/kg. For the same compound, the clearance in data set [7] was 75 mL/min/kg. In [8], this compound returned an AUC of 2.7 µM·h. This compound returned an IC50 at Angiopoietin-1 receptor of 0.019 µM.
On to `Cc1cc(C)c2oc(Nc3ccc(-c4noc5ncnc(N)c45)cc3)nc2c1`, for which the IC50 in [9] was > 50 µM.
On to `Cc1cccc(NC(=O)Nc2ccc(-c3csc4ncnc(N)c34)cc2)c1`, for which the bioavailability in data set [4] amounted to 65%. The half-life in data set [5] was 42 min. The AUC in data set [8] came to 14 µM·h.
Take `Nc1ncnc2onc(-c3ccc(NC(=O)c4ccccc4)cc3)c12`: in data set [9], the half-maximal inhibitory concentration (IC50) was > 50 µM.
As to `Nc1ncnc2snc(-c3ccc([N+](=O)[O-])cc3)c12`, in data set [9], the IC50 is > 50 µM.
Take `Cc1cccc(NC(=O)Nc2ccc(-c3nsc4ncnc(N)c34)cc2)c1`: the IC50 in data set [1] was found to be 0.011 µM; in data set [2], 0.079 µM; in data set [3], 0.004 µM; at Angiopoietin-1 receptor, 0.415 µM. In data set [4], this compound returned a bioavailability of 56%. Also, in [5], the half-life was 36 min. Besides, the Vd in [6] was 1.36 L/kg. In data set [7], this compound had a clearance of 26.7 mL/min/kg. In data set [8], this compound registered an AUC of 9.1 µM·h.
Regarding `Nc1ncnc2snc(-c3ccc(NC(=O)Nc4cccc(C(F)(F)F)c4)cc3)c12`, the IC50 in data set [1] was 0.018 µM; in data set [2] it was 0.039 µM; in [3] it was < 0.003 µM; against Angiopoietin-1 receptor, 0.028 µM.
